In ChEMBL document CHEMBL1135528, “Monocyclic human tachykinin NK-2 receptor antagonists as evolution of a potent bicyclic antagonist: QSAR and site-directed mutagenesis studies” (J Med Chem, 2002) one finds KD/Ki and UB data, which are given here for one molecule.

Assay [1] deals with Substance-K receptor (Homo sapiens), P21452 [S164A]. Nature of the assay: Binding affinity against S164A human neurokinin-2 receptor (hNK-2R) using [3H]nepadutant as a radioligand. In a few lines:
(§1)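 Membranes from cells stably transfected with wild-type or mutant hNK-2R, incubated with [3H]nepadutant for 60 min at 20 °C in 50 mM Tris-HCl pH 7.4 containing peptidase inhibitors, 150 mM NaCl, 5 mM MnCl2 and 1 g/L BSA. Competitors ranged 0.3 pM–10 μM. Nonspecific binding was defined with 1 mM unlabeled ligand. Bound label was collected by filtration and counted. Means from ≥3 duplicate experiments.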

For assay [2], the target named is T1, Substance-K receptor (Homo sapiens) (UniProt P21452).
T1 sequence (whole entry): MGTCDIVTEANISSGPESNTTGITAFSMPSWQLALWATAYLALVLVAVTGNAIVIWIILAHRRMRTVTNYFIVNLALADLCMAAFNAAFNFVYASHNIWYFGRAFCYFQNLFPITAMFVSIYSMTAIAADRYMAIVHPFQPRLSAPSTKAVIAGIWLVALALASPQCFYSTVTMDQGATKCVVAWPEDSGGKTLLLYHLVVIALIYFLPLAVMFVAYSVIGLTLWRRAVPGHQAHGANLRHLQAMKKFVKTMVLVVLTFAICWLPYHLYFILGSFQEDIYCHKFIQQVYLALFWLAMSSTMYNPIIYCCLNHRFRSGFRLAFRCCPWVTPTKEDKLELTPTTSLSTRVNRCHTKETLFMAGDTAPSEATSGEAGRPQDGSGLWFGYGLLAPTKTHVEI
Kind of assay: Binding affinity against wild-type human Wild-type tachykinin receptor 2 (hNK-2R) using [125I]-NKA as a radioligand.

Assay [3] deals with Substance-K receptor (Homo sapiens), P21452 [F168A]. Nature of the assay: Binding affinity against F168A human neurokinin-2 receptor (hNK-2R) using [3H]-nepadutant as a radioligand. In a few lines: as §1
Assay [4] relates to Substance-K receptor (Homo sapiens), P21452 [N110A]. Nature of the assay: Binding affinity against N110A human neurokinin-2 receptor (hNK-2R) using [3H]nepadutant as a radioligand; UB is Undetectable Binding. In a few lines:
as §1

The subject of assay [5] is T2, Substance-K receptor (Homo sapiens), P21452 [C167A].
T2 sequence (whole entry): T1 sequence (whole entry) with C167A
Nature of the assay: Binding affinity against C167A human neurokinin-2 receptor (hNK-2R) using [3H]nepadutant as a radioligand; UB is Undetectable Binding. The method, boiled down:
as §1

For assay [6], the target named is T1, Substance-K receptor (Homo sapiens). Kind of assay: Binding affinity against wild-type human Wild-type tachykinin receptor 2 (hNK-2R) using [3H]-SR-48,968 as a radioligand. In a few lines:
(§2)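 Radioligand [3H]SR48968 was incubated for 30 min at 20 °C with membranes from stably transfected wild-type or mutant hNK-2R cells, in Tris-HCl 50 mM pH 7.4 buffer with protease inhibitors, NaCl, MnCl2 and BSA. Test ligands ranged 0.3 pM–10 μM, with nonspecific binding in 1 mM unlabeled ligand. Filtration through PEI-soaked filters was followed by scintillation counting. pKi was derived by curve fitting, duplicate determinations.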

In assay [7] the test system is T3, Substance-K receptor (Homo sapiens), P21452 [W263A].
T3 sequence (whole entry): T1 sequence (whole entry) with W263A
Nature of the assay: Binding affinity against W263A human neurokinin-2 receptor (hNK-2R) using [3H]SR-48,968 as a radioligand. In a few lines: as §2

Assay [8] deals with T4, Substance-K receptor (Homo sapiens), P21452 [Y266F].
T4 sequence (whole entry): T1 sequence (whole entry) with Y266F

Assay [9] relates to Substance-K receptor (Homo sapiens), P21452 [I202F]. Kind of assay: Binding affinity against I202F human neurokinin-2 receptor (hNK-2R) using [3H]nepadutant as a radioligand. In a few lines: as §1
Assay [10] relates to T2, Substance-K receptor (Homo sapiens), P21452 [C167A]. Nature of the assay: Binding affinity against C167A human neurokinin-2 receptor (hNK-2R) using [3H]SR-48,968 as a radioligand. In a few lines:
as §2

Assay [11] has as its system Substance-K receptor (Homo sapiens), P21452 [Y269F]. Nature of the assay: Binding affinity against Y269F human neurokinin-2 receptor (hNK-2R) using [3H]nepadutant as a radioligand. The method, boiled down:
as §1

Each structure is given as a SMILES string. Where a chain is given by its changes, count along the chain named. Calls of active or inactive are those of the source. The calls are words filed in the database; no cut-off is given here. Where a SMILES comes first, the peptide text is derived from it. Bridges are numbered along the chain shown (N, C = ends). [ ]: non-standard residue; d: D form. The star is where a group is joined. NH(β-GlcNAc) = CC(=O)N[C@@H]1[C@@H](O)[C@H](O)[C@@H](CO)O[C@H]1N*; Dap = NC[C@H](N)C(=O)O

Chain of Substance-K receptor (Homo sapiens), P21452 [I202F] (P21452 whole entry I202F): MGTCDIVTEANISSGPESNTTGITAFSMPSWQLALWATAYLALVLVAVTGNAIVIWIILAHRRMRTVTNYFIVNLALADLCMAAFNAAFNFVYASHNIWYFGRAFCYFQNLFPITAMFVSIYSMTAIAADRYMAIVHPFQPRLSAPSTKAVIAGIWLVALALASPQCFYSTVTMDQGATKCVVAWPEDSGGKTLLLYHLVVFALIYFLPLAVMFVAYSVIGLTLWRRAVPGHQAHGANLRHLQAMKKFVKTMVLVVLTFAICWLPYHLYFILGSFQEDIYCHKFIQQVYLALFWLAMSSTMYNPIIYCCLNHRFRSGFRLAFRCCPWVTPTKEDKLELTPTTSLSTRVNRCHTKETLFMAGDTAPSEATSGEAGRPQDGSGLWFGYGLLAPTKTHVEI
Chain of Substance-K receptor (Homo sapiens), P21452 [S164A] (P21452 whole entry S164A): as the sequence (P21452 whole entry I202F) above, with S164A, F202I counted along it
Chain of Substance-K receptor (Homo sapiens), P21452 [N110A] (P21452 whole entry N110A): as the sequence (P21452 whole entry I202F) above, with N110A, F202I counted along it
Chain of Substance-K receptor (Homo sapiens), P21452 [F168A] (P21452 whole entry F168A): as the sequence (P21452 whole entry I202F) above, with F168A, F202I counted along it
Chain of Substance-K receptor (Homo sapiens), P21452 [Y269F] (P21452 whole entry Y269F): as the sequence (P21452 whole entry I202F) above, with F202I, Y269F counted along it

For `CC(=O)N[C@@H]1[C@@H](O)[C@H](O)[C@@H](CO)O[C@H]1NC(=O)C[C@@H]1NC(=O)[C@H](CC(C)C)NC(=O)[C@@H]2CNC(=O)C[C@H](NC1=O)C(=O)N[C@@H](Cc1c[nH]c3ccccc13)C(=O)N[C@@H](Cc1ccccc1)C(=O)N2` (cyclo(D(NH(β-GlcNAc))DWF[Dap]L); lactam 2-5), the KD/Ki came out at 2.6 nM in [1]; 2.4 nM in assay [2]; 4.1 nM in assay [3]; 9.1 nM in [6]; 502 nM in assay [7]; 16.3 nM in assay [8]. The figures for the KD/Ki in [9], in [10] and in [11] were 0.44 nM, over 10000 nM and 1.7 nM, respectively. Moreover, the UB entry in assay [4] and in [5] was “inactive” throughout.
